Laboratory results: ChEMBL document CHEMBL1126812, “Further insights into the molecular mechanisms of action of the serotonergic neurotoxin 5,7-dihydroxytryptamine” (J Med Chem, 1993)

Key:
Mus musculus [1] = experiment: Effect of central administration on whole mouse brain homovanillic acid (HAV) level after 1 hr; assay type: functional, organism-based
How it was run: (§1)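 Adult male outbred Hsd:ICR mice (25-35 g) under light ether anesthesia received a single 25 or 30 µg (free base) intracranial dose near the left lateral ventricle. Vehicle was 5 µL isotonic saline with 1.0 mg/mL ascorbate, and controls got vehicle alone. Mice were killed by focused microwave (250 ms, 7.0 kW) at 1 h, 1 day or 1 week. Brains were homogenized, spun at 50 000g (4 °C, 1 h) and filtered. Amines and metabolites were measured by LCEC as % of control ± sem, n = 11-18.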

Mus musculus [2] = experiment: Effect of central administration on whole mouse brain 5-hydroxyindole-3-acetic acid(5-HIAA)level after 1 week; assay type: functional, organism-based; how it was run: as §1
Mus musculus [3] = experiment: Effect of central administration on whole mouse brain 5-hydroxytryptamine (5-HT) level after 1 week; assay type: functional, organism-based; how it was run: as §1
Mus musculus [4] = experiment: Effect of central administration on whole mouse brain 5-hydroxyindole-3-acetic acid(5-HIAA)level after 1 day; assay type: functional, organism-based; how it was run: as §1
Mus musculus [5] = experiment: Effect of central administration on whole mouse brain acetylcholine (ACh) level after 1 week; assay type: functional, organism-based
How it was run: (§2)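 The dosing, vehicle, controls, microwave sacrifice, timepoints and brain processing were the same as for the amine lines. Whole mouse brain ACh and choline were measured by LCEC on 20 µL aliquots of the filtered 50 000g supernate, which had been stored at -80 °C. Values are % of vehicle controls ± sem, n = 11-18 per group.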

Mus musculus [6] = experiment: Effect of central administration on whole mouse brain 3,4-di hydroxyphenylacetic acid (DOPAC) level after 1 hr; assay type: functional, organism-based; how it was run: as §1
Mus musculus [7] = experiment: Effect of central administration on whole mouse brain norepinephrine (NE) level after 1 hr; assay type: functional, organism-based; how it was run: as §1
Mus musculus [8] = experiment: Effect of central administration on whole mouse brain choline (Ch) level after 1 week; assay type: functional, organism-based; how it was run: as §2
Mus musculus [9] = experiment: Effect of central administration on whole mouse brain norepinephrine (NE) level after 1 day; assay type: functional, organism-based; how it was run: as §1
Mus musculus [10] = experiment: Effect of central administration on whole mouse brain homovanillic acid (HAV) level after 1 day; assay type: functional, organism-based; how it was run: as §1
Mus musculus [11] = experiment: Effect of central administration on whole mouse brain 5-HT (5-HT) after 1 hr; assay type: functional, organism-based; how it was run: as §1
Mus musculus [12] = experiment: Effect of central administration on whole mouse brain dopamine (DA) level after 1 week; assay type: functional, organism-based; how it was run: as §1
Mus musculus [13] = experiment: Effect of central administration on whole mouse brain dopamine (DA) level after 1 day; assay type: functional, organism-based; how it was run: as §1
Mus musculus [14] = experiment: Effect of central administration on whole mouse brain choline (Ch) level after 1 day; assay type: functional, organism-based; how it was run: as §2
Mus musculus [15] = experiment: Effect of central administration on whole mouse brain 3,4-di hydroxyphenylacetic acid (DOPAC) level after 1 day; assay type: functional, organism-based; how it was run: as §1
Mus musculus [16] = experiment: Effect of central administration on whole mouse brain norepinephrine (NE) level after 1 week; assay type: functional, organism-based; how it was run: as §1
Mus musculus [17] = experiment: Effect of central administration on whole mouse brain 5-hydroxyindole-3-acetic acid(5-HIAA)level after 1 hr; assay type: functional, organism-based; how it was run: as §1
Mus musculus [18] = experiment: Effect of central administration on whole mouse brain 5-hydroxytryptamine (5-HT) level after 1 day; assay type: functional, organism-based; how it was run: as §1
Mus musculus [19] = experiment: Effect of central administration on whole mouse brain choline (Ch) level after 1 hr; assay type: functional, organism-based; how it was run: as §2
Mus musculus [20] = experiment: Weight which caused death of 50% of the treated animals within 1 hr following drug administration; assay type: ADME, organism-based; details: in vivo
How it was run: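 Adult male outbred Hsd:ICR albino mice, 25-35 g, given compound (dose as free base) intracranially near the left lateral ventricle under light ether anesthesia, in 5 µL isotonic saline containing 1.0 mg/mL ascorbic acid. Deaths within 1 h were scored, and LD50 (injected weight) was derived by Dixon's statistical method, reported as mean ± standard deviation on a log microgram scale.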

Mus musculus [21] = experiment: Effect of central administration on whole mouse brain acetylcholine (ACh) level after 1 hr; assay type: functional, organism-based; how it was run: as §2
Mus musculus [22] = experiment: Effect of central administration on whole mouse brain acetylcholine (ACh) level after 1 day; assay type: functional, organism-based; how it was run: as §2
Mus musculus [23] = experiment: Effect of central administration on whole mouse brain 3,4-di hydroxyphenylacetic acid (DOPAC)level after 1 week; assay type: functional, organism-based; how it was run: as §1
Mus musculus [24] = experiment: Effect of central administration on whole mouse brain homovanillic acid (HAV) level after 1 week; assay type: functional, organism-based; how it was run: as §1
Mus musculus [25] = experiment: Effect of central administration on whole mouse brain dopamine (DA) level after 1 hr; assay type: functional, organism-based; how it was run: as §1
Mus musculus [26] = experiment: Effect of central administration on whole mouse brain 5-hydroxytryptamine (5-HT) after 1 day; assay type: functional, organism-based; how it was run: as §1
Mus musculus [27] = experiment: Effect of central administration on whole mouse brain 5-HT (5-HT) after 1 week; assay type: functional, organism-based; how it was run: as §1
Mus musculus [28] = experiment: Effect of central administration on whole mouse brain cholin (Ch) level after 1 hr; assay type: functional, organism-based; how it was run: as §2
Mus musculus [29] = experiment: Effect of central administration on whole mouse brain 3,4-di hydroxyphenylacetic acid (DOPAC) level after 1 week; assay type: functional, organism-based; how it was run: as §1
Mus musculus [30] = experiment: Effect of central administration on whole mouse brain 5-hydroxyindole-3-acetic acid (5-HIAA) level after 1 hr; assay type: functional, organism-based; how it was run: as §1
Mus musculus [31] = experiment: Effect of central administration on whole mouse brain cholin (Ch) level after 1 day; assay type: functional, organism-based; how it was run: as §2
Mus musculus [32] = experiment: Effect of central administration on whole mouse brain 5-hydroxyindole-3-acetic acid (5-HIAA) level after 1 week; assay type: functional, organism-based; how it was run: as §1
Mus musculus [33] = experiment: Effect of central administration on whole mouse brain cholin (Ch) level after 1 week; assay type: functional, organism-based; how it was run: as §2
Mus musculus [34] = experiment: Effect of central administration on whole mouse brain 5-hydroxyindole-3-acetic acid (5-HIAA) level after 1 day; assay type: functional, organism-based; how it was run: as §1

**Q.** `NCCc1c[nH]c2c1C(=O)C(=O)C=C2O` was tested. Which Level (Mus musculus [1]) did it give?
**A.** The Level was 147%.

**Q.** And the Level (Mus musculus [2])?
**A.** Its Level is 106%.

**Q.** What about the Level (Mus musculus [3]) of the same compound?
**A.** Its Level is 104%.

**Q.** What about the Level (Mus musculus [4]) of the same compound?
**A.** Its Level is 82%.

**Q.** What about the Level (Mus musculus [5]) of the same compound?
**A.** The Level was 107%.

**Q.** And the Level (Mus musculus [6])?
**A.** The Level was 54%.

**Q.** And the Level (Mus musculus [7])?
**A.** Its Level is 80%.

**Q.** What about the Level (Mus musculus [8]) of the same compound?
**A.** The Level was 106%.

**Q.** What about the Level (Mus musculus [9]) of the same compound?
**A.** Its Level is 84%.

**Q.** And the Level (Mus musculus [10])?
**A.** Its Level is 92%.

**Q.** What about the Level (Mus musculus [11]) of the same compound?
**A.** Its Level is 89%.

**Q.** And the Level (Mus musculus [12])?
**A.** The Level was 114%.

**Q.** And the Level (Mus musculus [13])?
**A.** The Level was 79%.

**Q.** What about the Level (Mus musculus [14]) of the same compound?
**A.** Its Level is 57%.

**Q.** And the Level (Mus musculus [15])?
**A.** The Level was 107%.

**Q.** And the Level (Mus musculus [16])?
**A.** Its Level is 114%.

**Q.** What about the Level (Mus musculus [17]) of the same compound?
**A.** Its Level is 159%.

**Q.** And the Level (Mus musculus [18])?
**A.** Its Level is 72%.

**Q.** And the Level (Mus musculus [19])?
**A.** The Level was 153%.

**Q.** And the LD50 (Mus musculus [20])?
**A.** The LD50 was 29.6 µg.

**Q.** What about the Level (Mus musculus [21]) of the same compound?
**A.** The Level was 100%.

**Q.** What about the Level (Mus musculus [22]) of the same compound?
**A.** Its Level is 65%.

**Q.** What about the Level (Mus musculus [23]) of the same compound?
**A.** The Level was 117%.

**Q.** What about the Level (Mus musculus [24]) of the same compound?
**A.** Its Level is 112%.

**Q.** And the Level (Mus musculus [25])?
**A.** Its Level is 92%.

**Q.** Which LD50 (Mus musculus [20]) does the source give for `NCCc1c[nH]c2c(O)cc(O)cc12` here?
**A.** Its LD50 is 51.8 µg.

**Q.** Which results are given for `NCCc1c[nH]c2c1C(=O)C(O)=C(C1=C(O)c3[nH]cc(CCN)c3C(=O)C1=O)C2=O`?
**A.** Level (Mus musculus [1]): 102%; Level (Mus musculus [26]): 75%; Level (Mus musculus [5]): 123%; Level (Mus musculus [6]): 74%; Level (Mus musculus [7]): 95%; Level (Mus musculus [27]): 103%; Level (Mus musculus [9]): 82%; Level (Mus musculus [10]): 85%; Level (Mus musculus [11]): 88%; Level (Mus musculus [13]): 85%; Level (Mus musculus [28]): 126%; Level (Mus musculus [15]): 116%; Level (Mus musculus [16]): 89%; Level (Mus musculus [29]): 101%; Level (Mus musculus [30]): 118%; Level (Mus musculus [31]): 78%; LD50 (Mus musculus [20]): 25.4 µg; Level (Mus musculus [21]): 83%; Level (Mus musculus [32]): 152%; Level (Mus musculus [33]): 115%; Level (Mus musculus [34]): 76%; Level (Mus musculus [22]): 78%; Level (Mus musculus [25]): 97%
